Measurements pooled from the literature.
Protocols differ between the studies behind these lines.
Target: Tyrosine-protein kinase SYK (SYK, Homo sapiens, UniProt P43405)

With `Cn1cc(-c2cccc(N3CCc4c(sc5c4CC(C)(C)C5)C3=O)c2CO)cc(Nc2ccncn2)c1=O` the inhibition was 0% (enzyme activity; inhibitor; 1 µM).
For `N#CC1(c2ccccn2)CCN(Cc2cc(C(=O)O)c(=O)n3ccccc23)CC1`, the remaining binding was 92% (cell-free assay; competition with immobilised ligand; 1 µM).
With `Cn1cc(-c2cc(F)cc(N3CCn4c(cc5c4CCCC5)C3=O)c2CO)cc(Nc2ccc(N3CCN(C4COC4)CC3)cn2)c1=O` the inhibition was 12% (enzyme activity; inhibitor; 0.1 µM).
With `Nc1ncc(-c2nc(N3CCOCC3)nc(N3CCOCC3)n2)c(C(F)F)n1` the remaining binding was 61% (binding; competition with immobilised ligand; 10 µM).
For `O=c1[nH]c2ccccc2n1C1CCN(Cc2ccc(-c3[nH]c4cc5ncnc5cc4nc3-c3ccccc3)cc2)CC1`, the remaining signal was 97.9% (cell-free assay; 0.5 µM).
`Cc1nn(C)cc1-c1nc2c(N3CCN(Cc4ccc(Cl)cc4)CC3)c(Cl)cnc2[nH]1` has a remaining binding of 100% (binding; competition with immobilised ligand; 1 µM).
With `Cn1cncc1[C@@](O)(COc1ccc(C#N)cc1-c1ccc(OC(F)(F)F)cc1)c1ccc(C#N)cc1` the remaining binding was 100% (cell-free assay; competition with immobilised ligand; 1 µM).
`C#Cc1n[nH]c2c(-c3cn([C@@H](C)c4ccccn4)c(=O)[nH]c3=O)cc(F)cc12` has an inhibition of 3.3% (enzyme activity; inhibitor; 0.1 µM).
`COc1ncccc1-c1cnn2ccc(N3CCN(C(=O)OC(C)C)CC3)nc12` has a remaining binding of 100% (binding; competition with immobilised ligand; 1 µM).
